# Bioassay records as filed in PubChem.
# procasp3 activ: activates human procaspase-3 | P42574 | recombinant procaspase-3 D3A, Ac-DEVD-pNA absorbance 405 nm | activation, % at 8.5 µM | 330,000 tested, 0.11% active;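 active = activation above the mean of all tested compounds plus 3 SD, cut at about 21% in these data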;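 note: 0% = DMSO alone and 100% = DMSO wells spiked with extra 5 µM PC-3 D3A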
# Target sequence (P42574 whole entry D9A/D28A/D175A): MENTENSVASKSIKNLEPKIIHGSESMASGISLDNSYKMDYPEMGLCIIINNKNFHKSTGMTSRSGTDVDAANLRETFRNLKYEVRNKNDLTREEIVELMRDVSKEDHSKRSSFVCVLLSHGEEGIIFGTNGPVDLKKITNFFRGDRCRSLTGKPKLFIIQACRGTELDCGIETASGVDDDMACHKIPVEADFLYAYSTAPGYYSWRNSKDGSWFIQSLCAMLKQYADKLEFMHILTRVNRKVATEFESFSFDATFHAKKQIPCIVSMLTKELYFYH
#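 Assay system – Procaspase-3 D3A mutant, all three cleavage aspartates alanine · Controls – DMSO-only low control, 5 µM PC-3 D3A high control · Schedule – 1 h compound preincubation, 2 h substrate hydrolysis at 25 °C · Signal – 405 nm absorbance of p-nitroaniline, reads at 0 and 120 min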
# aDG glyco up: alpha-DG glycosylation activation; Pro5-aDG cells, alpha-DG glycosylation AlphaScreen (IIH6); 0% Pro5, 100% B10-LARGE cell signal; activation, % at 10 µM; 360,000 tested, 0.22% active;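 active = activation of at least 8% versus controls, or a plate z-score of at least 8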;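 note: Pro5 are CHO cells carrying HIG-tagged alpha-DG that lacks glycosylation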
# procasp7 counter: counter-screen for procaspase-3 activators: activators of human procaspase-7. activation, % at 8.5 µM. 330,000 tested, 0.093% active. recombinant procaspase-7, Ac-DEVD-pNA absorbance 405 nm; D23A/D198A/D206A triple mutant, cannot self-cleave; scale: DMSO 0, 5 µM enzyme 100. P55210;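 active = percent activation above the screen-wide mean plus 3 SD, cut at about 25% in these data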
# Target sequence (P55210 whole entry D23A/D198A/D206A): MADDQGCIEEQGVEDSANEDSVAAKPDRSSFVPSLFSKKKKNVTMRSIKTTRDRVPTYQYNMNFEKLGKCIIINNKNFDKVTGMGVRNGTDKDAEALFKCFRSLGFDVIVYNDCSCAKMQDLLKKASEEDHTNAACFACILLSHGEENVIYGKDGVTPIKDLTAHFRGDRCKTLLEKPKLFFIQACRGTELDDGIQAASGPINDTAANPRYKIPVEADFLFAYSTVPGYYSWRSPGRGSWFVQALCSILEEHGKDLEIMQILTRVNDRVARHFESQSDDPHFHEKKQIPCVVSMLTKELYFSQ
#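 System: Uncleavable procaspase-7 mutant enzyme; Amount: 2 µM procaspase-7 mutant as dispensed; Schedule: 1 h compound preincubation, 2 h substrate cleavage, 25 °C; Measured by: 405 nm absorbance of p-nitroaniline; Evaluation: percent activation from buffer-corrected 0–120 min absorbance change; Control set: low DMSO alone, high DMSO plus 5 µM PC-7.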
# NR3A LBD binder: NR3A (human) ligand-binding domain modulation; Tm shift relative to glycine control, % at 25 µM; 340,000 tested, 2.5% active; NR3A LBD differential scanning fluorimetry, Tm shift; 0% = protein alone, 100% = glycine-bound protein;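 active = melting temperature shift of at least 10% of the positive control shift, at one fixed dose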
# MPTP block: permeability transition pore inhibition. 360,000 tested, 1.4% active. inhibition, % at 10 µM. isolated mouse mitochondria, Ca2+ swelling absorbance, 30 min;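 active = inhibition of 50% or more, scaled per plate between neutral and stimulator controls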;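 note: 0% = DMSO wells given calcium and 100% = 1 mM EGTA wells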
# Rh123 counter: membrane potential counter-screen of mitochondrial pore inhibitors; shares compounds with MPTP block; isolated mitochondria, Rhodamine 123 fluorescence; inhibition, % at 10 µM; 5,000 tested, 78% active; AID 624504; in the data active = inhibition above about 22%;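 note: 0% = DMSO vehicle and 100% = positive control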
# MPTP abs DR: MPTP inhibition, dose response swelling confirmation; isolated mitochondria swelling, absorbance; AID 651561; 780 tested, 58% active; shares compounds with MPTP block; IC50, µM; in the data active = IC50 below about 20 µM
# MPTP cs DR: counter-screen for mitochondrial permeability transition pore inhibitors, dose response | shares compounds with MPTP block | isolated mitochondria counterscreen, fluorescence read-out | AID 651564 | 780 tested, 49% active | IC50, µM; in the data active = IC50 below about 80 µM
# Numbers without * were called inactive; i = inactive; / = no result shown. An excerpt weighted towards active compounds, which were near 3.7% of everything screened.
SMILES,procasp3 activ,aDG glyco up,procasp7 counter,NR3A LBD binder,MPTP block,Rh123 counter,others
O=C(N/N=C/c1cc(Cl)cc([N+](=O)[O-])c1O)c1ccccc1NS(=O)(=O)c1cccs1,10,0,-2,6,84*,26*,
CNc1nc2c(-c3ccc(Cl)cc3)nnn2c2ccccc12,1,0,-4,3,3,/,
COc1ccc2ccc(OC)c(/C=N/NC(=O)c3cc4ccccc4o3)c2c1,/,0,/,/,1,/,
Cc1cc(N=Nc2ccccc2)cc(C)c1NC(=O)C(F)(F)F,/,0,/,-24,2,/,
O=C(Nc1cc(F)ccc1F)N1CCN(c2ccnc3cc(Cl)ccc23)CC1,2,1,3,0,59*,36*,
CC(CN1c2ccccc2Sc2ccccc21)N(C)C (configuration not stated),-3,0,-12,1,3,/,
O=C(NNc1ccccc1Br)C(O)(c1cccc(C(F)(F)F)c1)c1cccc(C(F)(F)F)c1,-3,2,3,32*,95*,74*,
CSc1ccc(OCC(=O)Nc2ccc(N3CCOCC3)c(Cl)c2)cc1,/,0,/,-10,1,/,
CN(C)C(=O)CSc1nc2ccccc2c(=O)[nH]1,4,0,9,-1,-4,/,
COc1ccc(-c2csc(NC(=O)c3ccccc3NS(=O)(=O)c3ccc(F)c(F)c3)n2)cc1,-2,0,-2,16*,92*,1,
Cc1ccc(S(=O)(=O)Nc2ccccc2CNc2ccc(Br)cn2)cc1,2,0,10,14*,68*,70*,
OC(c1ccc(F)cc1)c1nc(-c2cncnc2)cs1 (configuration not stated),/,0,/,/,-1,/,
COC(=O)c1c(NC(=O)C2CCCCC2)sc2c1CC(C)(C)NC2(C)C,-4,4,-7,1,67*,-10,MPTP abs DR=6.2*;MPTP cs DR=>80
CC(C)C[C@@H](CN)NC(=O)c1nc[nH]c1C(=O)N[C@@H](C)C(=O)CNC[C@H](C)NC(=O)c1nc[nH]c1C(=O)N[C@@H](CC(C)C)C(=O)O,/,0,/,3,0,/,
CCC(C(=O)NCc1ccccc1)n1c(CSCCOc2ccccc2)nc2ccccc21 (configuration not stated),/,0,/,/,0,/,
CCc1ccccc1NC(=S)NCCSc1ccc(Cl)cc1,2,1,2,-1,94*,94*,
CC(=O)CCc1ccc(OCC(O)CNCCOc2ccc(C)cc2)cc1 (configuration not stated),5,0,-5,-3,74*,-9,MPTP abs DR=i;MPTP cs DR=>80
COc1ccc(CC2(C)OC(c3ccncc3)=NN2C(C)=O)cc1 (configuration not stated),-8,0,-5,-1,-1,/,
NC(=O)C(=O)N/N=C/c1c[nH]c2ccc(Br)cc12,6,0,0,-6,1,/,
Cc1ccc(OCC(O)Cn2c(=N)n(CCN3CCOCC3)c3ccccc32)cc1 (configuration not stated),5,0,0,-1,52*,0,MPTP abs DR=i;MPTP cs DR=>80
Cc1ccc(S(=O)(=O)Nc2ccccc2C(=O)Nc2nc(-c3ccc(F)cc3)cs2)cc1,4,1,4,31*,70*,14,
CC(C)C[C@@H](CN1CCC[C@@H]1CN1C(=S)NC[C@@H]1Cc1ccccc1)N1C[C@H](Cc2ccc(O)cc2)N(CC2CCCCC2)C1=S,/,0,/,/,-3,/,
CCCSc1nnc(NC(=O)Nc2ccccc2)s1,0,0,-13,2,90*,78*,
CC(C)Nc1nc(NCCOc2ccccc2Cl)c2sc(-c3ccccc3)cc2n1,/,2,/,/,60*,105*,
O=C(NC(=S)Nc1cccc(C(F)(F)F)c1)c1ccc2nonc2c1,-15,0,-8,9,73*,81*,
SMILES,procasp3 activ,aDG glyco up,procasp7 counter,NR3A LBD binder,MPTP block,Rh123 counter,others
Cc1ccc(-c2cc(C(=O)NCc3ccc4c(c3)OCO4)[nH]n2)c(O)c1C,-5,0,7,8,61*,71*,
CCOc1ccc(NC(=O)CN(C)Cc2ccc3c(c2)OCO3)cc1S(=O)(=O)N1CCCC1,-4,0,4,-1,-2,/,
CCCCCCCCN1C(=O)[C@H](CC(=O)NCCc2ccccc2OC)C[C@@]2(C(=O)OC)CCCCC=C12,/,0,/,/,-2,/,
COc1cc(C)c(NC(=S)Nc2cccc(Cl)c2)cc1OC,-7,0,-5,0,83*,83*,
c1ccc2c(Nc3nc(-c4ccncc4)nc4ccccc34)cccc2c1,2,0,4,1,14,/,
O=C(COc1ccc([N+](=O)[O-])cc1)NC(=O)NC1CCS(=O)(=O)C1 (configuration not stated),/,0,/,1,-1,/,
O=C(Cc1cccc(NC(=O)C2CCCN(C(=O)C3CCCC3)C2)c1)Nc1ccc(C(=O)N2CCOCC2)cc1 (configuration not stated),/,0,/,-3,-1,/,
CN(C)CCC(=O)c1ccc(Cl)cc1,-3,1,-14,-2,99*,5,MPTP abs DR=10*;MPTP cs DR=>80
O=C(COc1c(F)c(F)c(C(F)(F)F)c(F)c1F)Nc1ccc(N2CCOCC2)c(Cl)c1,-2,1,-4,11*,90*,78*,
FC(F)(F)c1cccc(NC(=S)Nc2ccc(Cl)c(Cl)c2)c1,3,0,13,19*,81*,65*,
O=C(Nc1ccncc1)Nc1cccc(Cl)c1,9,0,4,14*,57*,95*,
O=C(Nc1ccc(F)cc1)Nc1nnc(Cc2ccccc2F)s1,-4,0,-6,-1,58*,77*,
CCOc1ccc(NS(=O)(=O)c2ccc(C(=O)NCC(c3ccc(OC)cc3)N3CCCC3)cc2)cc1 (configuration not stated),-2,1,12,4,85*,-12,MPTP abs DR=9*;MPTP cs DR=>80
CN(C)c1ccc(C=c2c3ccccc3n3c2c2c([n+]3C)CCCC2)cc1,/,1,/,-11,65*,76*,
O=C(NCCN1CCNC1=O)c1ccc2sc([C@@H]3O[C@H](CO)[C@H](O)[C@H](O)[C@H]3O)nc2c1,/,0,/,/,0,/,
CCOC(=O)C1(C)CCCN(C(=O)C(c2ccccc2)c2ccccc2)C1 (configuration not stated),/,0,/,/,0,/,
Cc1ccccc1Nc1nc(N)c2ccccc2n1,-3,0,-1,6,2,/,
COc1ccc2cc1Oc1ccc(cc1)C[C@H]1c3c(cc4c(c3Oc3cc5c(cc3OC)CCN(C)[C@@H]5C2)OCO4)CCN1C,2,0,13,-7,33,/,
O=C(O)CCn1cc(/C=C2/NC(=S)N(c3ccccc3)C2=O)c(-c2ccccc2)n1,-10,0,-1,0,-1,/,
Nn1c(SCC(=O)Nc2nccs2)nnc1-c1cccnc1,7,0,3,-2,0,/,
CCN(c1ccccc1)S(=O)(=O)c1cc(C(=O)Nc2cccc(Cl)c2)ccc1F,3,1,13,15*,95*,69*,
